Assay outcomes from PubChem BioAssay.
CHO parental Ca – signal in parental CHO cells, OX1R antagonist counter-screen. 0.63% of 330,000 active. inhibition, % at 5.6 µM. parental CHO-K1, ATP-induced calcium, Fluo-8 fluorescence. AID 463079;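 active = inhibition above that plate's mean sample inhibition plus 3 SD, cut at about 26% in these data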;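 note: 0% = ATP-challenged DMSO wells and 100% = DMSO wells without ATP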
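Assay system: untransfected parental CHO cell line. Also added: ATP agonist challenge. Dosing: one dose, 5.6 µM nominal. Measured by: Fluo-8 fluorescence. Read-out: % inhibition. Benchmarks: ATP wells versus no-ATP DMSO wells. Repeats: no replicates.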
OX1R antag-1 – antagonists of human orexin 1 receptor; O43613; CHO/OX1R cells, Fluo-8 calcium fluorescence, orexin A; inhibition, % at 5 µM; 0.43% of 330,000 active; AID 434989;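 active = inhibition above its plate's threshold, mean inhibition of all tested compounds on the plate plus 3 SD, cut at about 37% in these data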;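 note: 0% = orexin A challenge wells and 100% = SB-334867-A antagonist wells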
Target sequence (O43613 whole entry, looked up): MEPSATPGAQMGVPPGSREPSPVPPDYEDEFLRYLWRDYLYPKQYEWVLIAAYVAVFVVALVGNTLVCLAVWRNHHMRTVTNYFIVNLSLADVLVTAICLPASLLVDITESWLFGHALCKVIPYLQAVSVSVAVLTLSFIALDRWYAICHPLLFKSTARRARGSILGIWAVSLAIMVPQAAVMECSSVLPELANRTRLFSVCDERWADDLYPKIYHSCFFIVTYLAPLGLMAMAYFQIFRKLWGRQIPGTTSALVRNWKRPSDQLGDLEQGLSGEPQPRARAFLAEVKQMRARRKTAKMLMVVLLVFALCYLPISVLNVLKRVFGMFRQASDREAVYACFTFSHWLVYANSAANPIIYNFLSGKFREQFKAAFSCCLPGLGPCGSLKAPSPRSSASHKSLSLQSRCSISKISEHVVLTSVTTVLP
OX1R antag-2 – blocks the human orexin 1 receptor; O43613; OX1R-expressing cells, FRET antagonist read-out; inhibition, % at 6.6 µM; 1.8% of 330,000 active; AID 485270; in the data active = inhibition mostly above about 38%, no sharp cut-off; inactive = mostly below about 40%;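 note: 0% = agonist challenge alone and 100% = reference antagonist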
GPR7 antag – antagonists of human GPR7 (neuropeptides B/W receptor 1) | P48145 | GPR7-expressing cells, fluorescence antagonist assay | inhibition, % at 4.4 µM | 1.1% of 290,000 active; in the data active = inhibition above about 16%, passing the limit was not always enough;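 note: cells stimulated with the agonist NPW; 0% = agonist with vehicle and 100% = vehicle without agonist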
GalR3 antag – antagonists of human GalR3. inhibition, % at 3 µM. AID 651719. 0.44% of 360,000 active. HEK293 GalR3-CNG cAMP membrane potential fluorescence; galR3 body fused to GalR1 C-terminus;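 active = inhibition above the screen-wide average plus 3 SD, cut at about 13% in these data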;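 note: forskolin and galanin both at EC90 stimulate the cells; cAMP rise reported by CNG channel membrane potential dye signal; 0% = forskolin plus galanin with DMSO and 100% = forskolin alone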
GPR7 antag cf – human GPR7 antagonism, confirmation assay | shares compounds with GPR7 antag | AID 1952 | GPR7-expressing cells, calcium fluorescence antagonist mode | inhibition, % at 4.4 µM | 52% of 2,400 active; in the data active = inhibition above about 24%;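 note: stimulated with the GPR7 agonist NPW; 0% = agonist plus vehicle and 100% = vehicle alone without agonist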
MCHR1 antag – counter-screen for GPR7 antagonists: antagonists of human MCHR1; shares compounds with GPR7 antag; MCHR1-expressing cells, fluorescence antagonist assay; inhibition, % at 4.4 µM; 62% of 2,400 active; AID 2148; in the data active = inhibition above about 22%;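 note: 0% = vehicle with agonist and 100% = vehicle without agonist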
* hit, by the source's call; / = no result shown; ! = a repeat was not active. Most compounds without a hit are left out; they make up all but 3.1% or so of the library.

SMILES	CHO parental Ca	OX1R antag-1	OX1R antag-2	GPR7 antag	GalR3 antag	GPR7 antag cf	MCHR1 antag
CCc1ccc(Nc2n[n+](-c3ccccc3)c(-c3c(Cl)cccc3Cl)s2)cc1	93*	103*	36	45*	-7	60*	73*
CN(/N=C/c1ccc(-c2ccc([N+](=O)[O-])cc2)o1)c1ccccc1	53*	60*	28	45*	-5	56*	71*
COc1cccc(CNC(=O)[C@@H]2CCCN2C(=O)OC(C)(C)C)c1	/	/	/	/	-5	/	/
Cc1ccc(NCCCn2cnc3c(OCc4ccccc4)ncnc32)cc1C	/	/	/	/	4	/	/
COc1ccc(OC)c(C(c2nnnn2C2CCCC2)N2CCN(c3ccccc3)CC2)c1 (stereo not drawn)	-18	-13	17	31*	-4	24*	41*
O=c1[nH]c2cc3c(cc2cc1CN(Cc1ccco1)C(=S)NCCCN1CCOCC1)OCCO3	-15	-40	6	100*	-2	4	-3
CCC(C)NCCOCCOc1ccc(Cl)c(C)c1C (stereo not drawn)	-12	-19	7	21*	-9	24*	25*
CC(=O)NC(c1cccc(F)c1)c1nc(/C=C/c2ccccc2)cs1 (stereo not drawn)	/	/	/	/	0	/	/
NS(=O)(=O)c1ccc(CNC(=S)Nc2ccc(Cl)c(Cl)c2)cc1	12	15	31	33*	-5	41*	40*
COc1ccc2[nH]c3c(c2c1)CCN1C(=O)N([C@@H](C)C(=O)NC2CCCCC2C)C(=O)[C@]31C (stereo partly drawn)	-17	-3	47*	23*	0	10	58*
O=C(COC(=O)c1ccc([N+](=O)[O-])o1)c1ccccc1	-7	-11	29	-7	-5	/	/
COCc1cc(N2CCN(C(=O)OC(C)(C)C)C[C@@H]2C)ccc1N1CC[C@@H](O)C1	/	/	/	/	-8	/	/
COc1cc(-c2n[nH]c(=S)n2/N=C/c2cccn2C)cc(OC)c1OC	29	77*	2	80*	-2	88*	74*
CCOc1cc(CNC(C)(C)CO)cc(Br)c1OCc1ccc(Cl)cc1Cl	18	15	8	46*	-7	67*	78*
O=C(NN=Cc1ccc(Cl)cc1Cl)C1CC1	/	/	/	/	-7	/	/
O=C(COc1ccc(F)cc1)N1CCc2ccccc2C1	-5	-15	13	28*	-1	21	9
COc1ccccc1-c1noc(CCC(=O)Nc2cc(C(F)(F)F)ccc2Cl)n1	13	6	24	23*	-6	15	32*
CN1CCN(C(=S)c2cn(CCOc3ccccc3)c3ccccc23)CC1	-16	-18	16	27*	-1	20	11
CC1(C(=O)NCc2cccc3ccccc23)CCN1Cc1ccc(OC(F)(F)F)cc1 (stereo not drawn)	/	/	/	/	-7	/	/
CCc1ccc(CSc2nccn2-c2ccccc2)cc1	-17	-8	28	27*	-2	-9	40*
COc1cc(CN2CCC(CO)(Cc3cccc(C(F)(F)F)c3)CC2)ccc1F	-19	-15	8	34*	-5	18	44*
FC(F)(F)c1cnc(NNC(=S)Nc2ccc(Cl)cc2)c(Cl)c1	-7	8	29	-15	-2	/	/
O=C1C2C3C=CC(C3)C2C(=O)N1c1ccc(-c2nc3ccccc3o2)cc1 (stereo not drawn)	-3	-13	22	40*	0	12	1
CCc1ccc(N2C(=O)CN(Cc3ccccc3)C2=S)cc1	0	-23	7	39*	-5	5	-3
O=C(Nc1nccs1)[C@@H]1CCCN1S(=O)(=O)c1ccc(Cl)cc1	-12	15	32	/	-5	/	/
SMILES	CHO parental Ca	OX1R antag-1	OX1R antag-2	GPR7 antag	GalR3 antag	GPR7 antag cf	MCHR1 antag
CCOc1ccc(NC2=CC(=O)C(=O)c3ccccc32)cc1	/	/	/	/	-4	/	/
CC[C@H](CO)Oc1cc(NCc2cccc(N)c2)c2ncn(C(C)C)c2c1	/	/	/	/	-4	/	/
CCOC(=O)C1=CCN(S(=O)(=O)c2ccccc2)C1c1ccc(Cl)cc1 (stereo not drawn)	/	/	/	/	-4	/	/
Cc1ccccc1OCCn1cnc2cc([N+](=O)[O-])ccc2c1=O	2	-27	31	26*	3	27*	55*
CCN(CC)c1ccc(/C=N/NC(=O)c2nnn(-c3nonc3N)c2CN(C)C2CCCCC2)cc1	/	/	/	/	-9	/	/
Cc1noc(C)c1CSc1nnc(-c2ccccc2)o1	-12	-2	9	23*	-3	31*	22*
O=C(Nc1cc(S(=O)(=O)N2CCOCC2)ccc1O)c1ccc(NS(=O)(=O)c2ccc(Cl)s2)cc1	12	8	5	5	1	/	/
COc1ccc(C=O)cc1COc1ccc2c(c1)OCO2	/	/	/	/	-5	/	/
CNCCCC12CCC(c3ccccc31)c1ccccc12	-1	-20	11	28*!	-9	34*	29*
CCOC(=O)N[C@H](C(=O)N1CCC[C@H]1C(=O)NCCc1ccccc1Cl)C1CCCCC1	/	/	/	/	-6	/	/
COC(=O)COc1ccc(-c2ccc(F)cc2)cc1C=O	-10	-7	6	33*	9	31*	35*
CCN(CC)c1ccc(/C=C(\C#N)C(N)=O)cc1	/	/	/	-9	-5	/	/
C=CCc1cccc(Cl)c1OCCCNC1CCCC1	-20	-22	3	30*	-11	31*	21*
CC(=O)c1ccc(NC(=O)CNC2CCCCC2)cc1	-9	-24	-3	36*	-5	-2	-6
O=C(NCc1ccc(F)cc1)c1cc(C2CCCN(C(=O)c3cccs3)C2)on1 (stereo not drawn)	/	/	/	/	-8	/	/
O=C(c1ccc(Cl)cc1)C(CN1CCCCC1)c1ccccc1 (stereo not drawn)	-10	-7	-4	55*	-4	65*	82*
CN(CC(=O)Nc1ccccc1Br)C(=O)CCC1CCCC1	-13	-9	10	4	-3	/	/
CCC(C)c1ccc(NC(=O)NCCN2CCCCC2)cc1 (stereo not drawn)	-11	-17	14	32*	-8	1	4
